What was measured:
[1] = tested on: avian myeloblastosis virus reverse transcriptase (AMV-RT); assay: PAGE analysis of primer extension reactions, AMV-RT; format: biochemical; conditions: single dNTPs
human DNA polymerase β [2] = molecular target: T1, human DNA polymerase β (Homo sapiens, UniProt P06746); assay: PAGE analysis of primer extension reactions, pol β; format: biochemical
human DNA polymerase β [3] = molecular target: T1, human DNA polymerase β; assay: MALDI-TOF analysis of primer extension products, pol β; format: biochemical; conditions: 1 mM each dNTP, 19-mer and 20-mer products
Procedure, shortened: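 Unlabelled 16-mer primer (10 pmol) annealed to a 25-mer template (20 pmol; 2′-O-methylguanosine or 8-nitro-2′-O-methylguanosine) at 70°C for 20 min, then room temperature for 15 min. Final pol β was 750 nM, with 1 mM each dNTP. Incubated 37°C for 60 min, stopped at 90°C for 5 min. Desalted on C18 tips (0.1 M TEAA pH 7.0), eluted in 3-HPA/ammonium citrate matrix. Products assigned by calculated m/z against a 20-mer standard mix.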

[4] = tested on: avian myeloblastosis virus reverse transcriptase (AMV-RT); assay: MALDI-TOF analysis of primer extension products, AMV-RT; format: biochemical; conditions: 1 mM each dNTP, 20-mer products
[5] = cited from earlier work
[6] = pKa determination from pH-dependent UV absorption; format: physicochemical; conditions: 25 °C; for pKa (deprotonation at N1): free nucleoside
[7] = free nucleoside; cited from earlier work

With “5′-TCANCATTGGGAGTCGACATAGCGC–3′ [8-nitroG template]” the “single dNTP most preferentially inserted” value [1] was “dATP”, the “dCTP incorporation, level relative to the control” value (human DNA polymerase β [2]; single dCTP) was less than 20% and the “increase of dTTP incorporation relative to control” value (human DNA polymerase β [2]; single dTTP, from a low level) was “around 2 fold”.
With “5′-TCANCATTGGGAGTCGACATAGCGC–3′ [control template]” the “nucleotide incorporated opposite X in extended products” value (human DNA polymerase β [3]) was “only dC” and the “nucleotide incorporated opposite X in extended products” value [4] was “predominantly dC”.
For `Nc1nc2c(nc([N+](=O)[O-])n2C2OC(CO)C(O)C2F)c(=O)[nH]1` (centres unmarked) [2′-fluoro, reference compound], the “half-life (depurination)” value ([5]; pH 7.4) is listed as 72 days.
In the case of `Nc1nc2c(nc([N+](=O)[O-])n2[C@@H]2O[C@H](CO)[C@@H](O)[C@H]2O)c(=O)[nH]1` [Compound 6a, 8-Nitroguanosine], the “half-life (hydrolytic stability)” value ([5]; pH 7 and 37°C, ref one published study) is given as 0.21 days and the “pKa (deprotonation at N1)” value [6] is given as 8.4.
In the case of `CO[C@@H]1[C@H](O)[C@@H](CO)O[C@H]1n1c([N+](=O)[O-])nc2c(=O)[nH]c(N)nc21` [Compound 6b, 8-Nitro-2′-O-methylguanosine], the “pKa (deprotonation at N1)” value [6] is reported as 8.3.
In the case of `Nc1nc2c(ncn2[C@@H]2O[C@H](CO)[C@@H](O)[C@H]2O)c(=O)[nH]1` [guanosine], the pKa [7] is listed as 9.4.
For GCGTACG**CATGCG [ODN4], the “pKa of 8-nitro-2′-O-methylguanosine within the single-stranded oligonucleotide” value ([6]; single-stranded ODN GCGTACG**CATGCG) was 9.1.

Reference: article PMC3505964 (Nucleic Acids Research, 2012)
